The assay deals with Neuraminidase (Influenza A virus) (UniProt B4URF0). Nature of the assay: Inhibition of oseltamivir-resistant Influenza Virus A/342/0 (H1N1) neuraminidase at 52.5 uM. The procedure, abridged: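 Human oseltamivir-resistant H1N1 NA tested at a single 52.5 μM concentration in the NA-Star chemiluminescent assay. Compound and virus dilution were held 20 min at 37 C, then substrate (1:500) was added for 30 min at room temperature. Value given as percent inhibition relative to six untreated virus controls.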

Molecules are shown by their SMILES.

This is an account of results in ChEMBL document CHEMBL1154750 (J Med Chem, 2010).

Neuraminidase (Influenza A virus), sequence (B4URF0 as listed by the source): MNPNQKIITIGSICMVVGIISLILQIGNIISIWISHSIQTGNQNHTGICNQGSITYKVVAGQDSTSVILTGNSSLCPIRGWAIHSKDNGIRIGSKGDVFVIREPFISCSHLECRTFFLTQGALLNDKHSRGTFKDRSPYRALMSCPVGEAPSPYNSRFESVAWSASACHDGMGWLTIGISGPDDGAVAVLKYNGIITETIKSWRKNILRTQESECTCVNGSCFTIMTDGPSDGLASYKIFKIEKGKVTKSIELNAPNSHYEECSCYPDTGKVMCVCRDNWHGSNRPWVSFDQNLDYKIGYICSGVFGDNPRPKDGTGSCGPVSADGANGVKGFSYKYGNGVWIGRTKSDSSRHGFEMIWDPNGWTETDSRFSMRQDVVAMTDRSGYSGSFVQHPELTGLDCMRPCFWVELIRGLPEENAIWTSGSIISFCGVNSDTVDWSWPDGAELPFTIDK

`O=C(CCc1ccccc1)C[C@@H]1C[C@@H](c2ccccc2)c2c(cc(/C=C/c3ccccc3)oc2=O)O1` [KATSUMADAIN A]: the inhibition was determined as 45.9%.
